Measured values reported in ChEMBL document CHEMBL3244145, “Synthesis and quantitative structure--activity relationships of some antibacterial 3-formylrifamycin SV N-(4-substituted phenyl)piperazinoacethydrazones” (J Med Chem, 1978).
≈ marks a conversion by molar mass, not a printed value. Calls of active or inactive are those of the source. The calls are words filed in the database; no cut-off is given here.

Assays:
L929 = test: Cytotoxicity against mouse L929 cells by microscopic analysis; assay type: cell-based
Staphylococcus aureus = test: Antimicrobial activity against Staphylococcus aureus 11 by serial dilution method; assay type: functional; conditions: for MIC: Staphylococcus aureus, 11
Bacillus subtilis = test: Antimicrobial activity against Bacillus subtilis 104 by serial dilution method; assay type: functional; conditions: for MIC: Bacillus subtilis, 104
[1] = test system: Mycobacterium tuberculosis; test: Antimicrobial activity against Mycobacterium tuberculosis H37Rv by agar dilution method; assay type: functional; conditions: for MIC: Mycobacterium tuberculosis, H37Rv
Method in brief: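 Agar dilution: the hydrazone is dissolved in warm Middlebrook agar and serially diluted into two quadrants of a quartered dish, with two drug-free quadrants. After cooling, 0.1 mL of M. tuberculosis suspension (McFarland no. 1, set spectrophotometrically) is inoculated. Plates are incubated 14 days at 37 °C under 5% CO2 and scored for colonies. Run in duplicate.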

Vaccinia virus = test: Antiviral activity against Vaccinia virus infected in L929 cells assessed as reduction in plaque formation after 3 to 4 days by crystal violet staining method; assay type: functional, organism-based; conditions: Orthopoxvirus vaccinia
Clostridium perfringens = test: Antimicrobial activity against Clostridium perfringens 2 by serial dilution method; assay type: functional; conditions: for MIC: Clostridium perfringens, 2
Method in brief: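 Broth MICs were determined by serial dilution of the hydrazones, run in triplicate. Where results differed, the standard deviation of the three determinations is reported.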

Mycolicibacterium phlei = test: Antimicrobial activity against Mycobacterium phlei 111 by serial dilution method; assay type: functional; conditions: for MIC: Mycolicibacterium phlei, 111

| SMILES | Activity (L929) | log(1/C) (Staphylococcus aureus) | MIC (Staphylococcus aureus) | log(1/C) (Bacillus subtilis) | MIC (Bacillus subtilis) | log(1/C) [1] | MIC [1] | Activity (Vaccinia virus) | log(1/C) (Clostridium perfringens) | MIC (Clostridium perfringens) | log(1/C) (Mycolicibacterium phlei) | MIC (Mycolicibacterium phlei) |
| --- | --- | --- | --- | --- | --- | --- | --- | --- | --- | --- | --- | --- |
| CO[C@H]1/C=C/O[C@@]2(C)Oc3c(C)c(O)c4c(O)c(c(/C=N/NC(=O)CN5CCN(c6ccc(C(C)C)cc6)CC5)c(O)c4c3C2=O)NC(=O)/C(C)=C\C=C\[C@H](C)[C@H](O)[C@@H](C)[C@@H](O)[C@@H](C)[C@H](OC(C)=O)[C@@H]1C | Toxic | 7.56 | 0.027 µg/mL (≈ 0.0274 µM) | 5.3 | 4.9 µg/mL (≈ 4.98 µM) | 5.04 | 9 µg/mL (≈ 9.14 µM) | inactive | 8.52 | 0.003 µg/mL (≈ 0.00305 µM) | 5.48 | 3.25 µg/mL (≈ 3.3 µM) |
| CO[C@H]1/C=C/O[C@@]2(C)Oc3c(C)c(O)c4c(O)c(c(/C=N/NC(=O)CN5CCN(c6ccccc6)CC5)c(O)c4c3C2=O)NC(=O)/C(C)=C\C=C\[C@H](C)[C@H](O)[C@@H](C)[C@@H](O)[C@@H](C)[C@H](OC(C)=O)[C@@H]1C | Toxic | 7.22 | 0.057 µg/mL (≈ 0.0605 µM) | 5.24 | 5.4 µg/mL (≈ 5.73 µM) | 5.03 | 8.7 µg/mL (≈ 9.23 µM) | inactive | 8.13 | 0.007 µg/mL (≈ 0.00743 µM) | 5.12 | 7.13 µg/mL (≈ 7.57 µM) |
| CO[C@H]1/C=C/O[C@@]2(C)Oc3c(C)c(O)c4c(O)c(c(/C=N/NC(=O)CN5CCN(c6ccc(Oc7ccccc7)cc6)CC5)c(O)c4c3C2=O)NC(=O)/C(C)=C\C=C\[C@H](C)[C@H](O)[C@@H](C)[C@@H](O)[C@@H](C)[C@H](OC(C)=O)[C@@H]1C | Toxic | 7.74 | 0.019 µg/mL (≈ 0.0184 µM) | 5.32 | 5 µg/mL (≈ 4.83 µM) | 4.84 | 15 µg/mL (≈ 14.5 µM) | inactive | 8.11 | 0.008 µg/mL (≈ 0.00774 µM) | 5.24 | 6 µg/mL (≈ 5.8 µM) |
| CO[C@H]1/C=C/O[C@@]2(C)Oc3c(C)c(O)c4c(O)c(c(/C=N/NC(=O)CN5CCN(c6ccc(C)cc6)CC5)c(O)c4c3C2=O)NC(=O)/C(C)=C\C=C\[C@H](C)[C@H](O)[C@@H](C)[C@@H](O)[C@@H](C)[C@H](OC(C)=O)[C@@H]1C | Toxic | 7.4 | 0.038 µg/mL (≈ 0.0397 µM) | 5.27 | 5.1 µg/mL (≈ 5.33 µM) | 4.96 | 10.5 µg/mL (≈ 11 µM) | inactive | 8.14 | 0.007 µg/mL (≈ 0.00732 µM) | 5.14 | 7 µg/mL (≈ 7.32 µM) |
| COc1ccc(N2CCN(CC(=O)N/N=C/c3c4c(O)c5c(O)c(C)c6c(c5c3O)C(=O)[C@@](C)(O/C=C/[C@H](OC)[C@@H](C)[C@@H](OC(C)=O)[C@H](C)[C@H](O)[C@H](C)[C@@H](O)[C@@H](C)/C=C/C=C(/C)C(=O)N4)O6)CC2)cc1 | Toxic | 7.26 | 0.054 µg/mL (≈ 0.0555 µM) | 4.93 | 11.3 µg/mL (≈ 11.6 µM) | 4.81 | 15 µg/mL (≈ 15.4 µM) | inactive | 8.14 | 0.007 µg/mL (≈ 0.0072 µM) | 5.27 | 5.25 µg/mL (≈ 5.4 µM) |
| CO[C@H]1/C=C/O[C@@]2(C)Oc3c(C)c(O)c4c(O)c(c(/C=N/NC(=O)CN5CCN(c6ccc(C(F)(F)F)cc6)CC5)c(O)c4c3C2=O)NC(=O)/C(C)=C\C=C\[C@H](C)[C@H](O)[C@@H](C)[C@@H](O)[C@@H](C)[C@H](OC(C)=O)[C@@H]1C | Toxic | 7.62 | 0.024 µg/mL (≈ 0.0238 µM) | 5.01 | 9.8 µg/mL (≈ 9.7 µM) | 4.75 | 18 µg/mL (≈ 17.8 µM) | inactive | 8.7 | 0.002 µg/mL (≈ 0.00198 µM) | 5.14 | 7.38 µg/mL (≈ 7.31 µM) |
| CO[C@H]1/C=C/O[C@@]2(C)Oc3c(C)c(O)c4c(O)c(c(/C=N/NC(=O)CN5CCN(c6ccc(Cl)cc6)CC5)c(O)c4c3C2=O)NC(=O)/C(C)=C\C=C\[C@H](C)[C@H](O)[C@@H](C)[C@@H](O)[C@@H](C)[C@H](OC(C)=O)[C@@H]1C | Toxic | 7.43 | 0.036 µg/mL (≈ 0.0369 µM) | 5.31 | 4.8 µg/mL (≈ 4.92 µM) | 4.91 | 12 µg/mL (≈ 12.3 µM) | inactive | 8.21 | 0.006 µg/mL (≈ 0.00614 µM) | 5.19 | 6.38 µg/mL (≈ 6.53 µM) |
| CO[C@H]1/C=C/O[C@@]2(C)Oc3c(C)c(O)c4c(O)c(c(/C=N/NC(=O)CN5CCN(c6ccc(NC(C)=O)cc6)CC5)c(O)c4c3C2=O)NC(=O)/C(C)=C\C=C\[C@H](C)[C@H](O)[C@@H](C)[C@@H](O)[C@@H](C)[C@H](OC(C)=O)[C@@H]1C | Toxic | 7.22 | 0.06 µg/mL (≈ 0.0601 µM) | 4.92 | 12 µg/mL (≈ 12 µM) | 4.74 | 18 µg/mL (≈ 18 µM) | inactive | 8 | 0.01 µg/mL (≈ 0.01 µM) | 4.59 | 31 µg/mL (≈ 31 µM) |
| CO[C@H]1/C=C/O[C@@]2(C)Oc3c(C)c(O)c4c(O)c(c(/C=N/NC(=O)CN5CCN(c6ccc(Br)cc6)CC5)c(O)c4c3C2=O)NC(=O)/C(C)=C\C=C\[C@H](C)[C@H](O)[C@@H](C)[C@@H](O)[C@@H](C)[C@H](OC(C)=O)[C@@H]1C | Toxic | 7.46 | 0.035 µg/mL (≈ 0.0343 µM) | 5.31 | 5 µg/mL (≈ 4.9 µM) | 5.08 | 8.4 µg/mL (≈ 8.23 µM) | inactive | 8.23 | 0.006 µg/mL (≈ 0.00588 µM) | 5.22 | 6.13 µg/mL (≈ 6 µM) |
| CCc1ccc(N2CCN(CC(=O)N/N=C/c3c4c(O)c5c(O)c(C)c6c(c5c3O)C(=O)[C@@](C)(O/C=C/[C@H](OC)[C@@H](C)[C@@H](OC(C)=O)[C@H](C)[C@H](O)[C@H](C)[C@@H](O)[C@@H](C)/C=C/C=C(/C)C(=O)N4)O6)CC2)cc1 | Toxic | 7.57 | 0.026 µg/mL (≈ 0.0268 µM) | 5.25 | 5.5 µg/mL (≈ 5.67 µM) | 4.72 | 18.6 µg/mL (≈ 19.2 µM) | inactive | 8.51 | 0.003 µg/mL (≈ 0.00309 µM) | 5.16 | 6.75 µg/mL (≈ 6.96 µM) |
| CO[C@H]1/C=C/O[C@@]2(C)Oc3c(C)c(O)c4c(O)c(c(/C=N/N5CCN(C)CC5)c(O)c4c3C2=O)NC(=O)/C(C)=C\C=C\[C@H](C)[C@H](O)[C@@H](C)[C@@H](O)[C@@H](C)[C@H](OC(C)=O)[C@@H]1C [RIFAMPIN] |  | > 8.07 | < 0.007 µg/mL | 6.59 | 0.21 µg/mL (≈ 0.255 µM) | 5.91 | 1 µg/mL (≈ 1.22 µM) |  | 8.44 | 0.003 µg/mL (≈ 0.00365 µM) | 6.48 | 0.27 µg/mL (≈ 0.328 µM) |
| CO[C@H]1/C=C/O[C@@]2(C)Oc3c(C)c(O)c4c(O)c(c(/C=N/NC(=O)CN5CCN(c6ccc([N+](=O)[O-])cc6)CC5)c(O)c4c3C2=O)NC(=O)/C(C)=C\C=C\[C@H](C)[C@H](O)[C@@H](C)[C@@H](O)[C@@H](C)[C@H](OC(C)=O)[C@@H]1C | Toxic | 7.6 | 0.025 µg/mL (≈ 0.0253 µM) | 4.9 | 12.3 µg/mL (≈ 12.5 µM) | 4.74 | 18 µg/mL (≈ 18.2 µM) | inactive | 8.3 | 0.005 µg/mL (≈ 0.00507 µM) | 4.93 | 11.5 µg/mL (≈ 11.7 µM) |
| CO[C@H]1/C=C/O[C@@]2(C)Oc3c(C)c(O)c4c(O)c(c(/C=N/NC(=O)CN5CCN(c6ccc(C#N)cc6)CC5)c(O)c4c3C2=O)NC(=O)/C(C)=C\C=C\[C@H](C)[C@H](O)[C@@H](C)[C@@H](O)[C@@H](C)[C@H](OC(C)=O)[C@@H]1C | Toxic | 7.07 | 0.082 µg/mL (≈ 0.0848 µM) | 4.77 | 16.3 µg/mL (≈ 16.9 µM) | 4.72 | 18.6 µg/mL (≈ 19.2 µM) | inactive | 8.14 | 0.007 µg/mL (≈ 0.00724 µM) | 4.65 | 21.5 µg/mL (≈ 22.2 µM) |
| CO[C@H]1/C=C/O[C@@]2(C)Oc3c(C)c(O)c4c(O)c(c(/C=N/NC(=O)CN5CCN(c6ccc(C(C)(C)C)cc6)CC5)c(O)c4c3C2=O)NC(=O)/C(C)=C\C=C\[C@H](C)[C@H](O)[C@@H](C)[C@@H](O)[C@@H](C)[C@H](OC(C)=O)[C@@H]1C | Toxic | 7.49 | 0.033 µg/mL (≈ 0.0331 µM) | 5.32 | 4.8 µg/mL (≈ 4.81 µM) | 5.12 | 7.5 µg/mL (≈ 7.51 µM) | inactive | 8.7 | 0.002 µg/mL (≈ 0.002 µM) | 5.44 | 3.63 µg/mL (≈ 3.64 µM) |
| CO[C@H]1/C=C/O[C@@]2(C)Oc3c(C)c(O)c4c(O)c(c(/C=N/NC(=O)CN5CCN(c6ccc(F)cc6)CC5)c(O)c4c3C2=O)NC(=O)/C(C)=C\C=C\[C@H](C)[C@H](O)[C@@H](C)[C@@H](O)[C@@H](C)[C@H](OC(C)=O)[C@@H]1C | Toxic | 7.06 | 0.084 µg/mL (≈ 0.0875 µM) | 5.3 | 4.8 µg/mL (≈ 5 µM) | 4.81 | 15 µg/mL (≈ 15.6 µM) | inactive | 8.51 | 0.005 µg/mL (≈ 0.00521 µM) | 5.22 | 5.75 µg/mL (≈ 5.99 µM) |
